Bioassay records from PubChem BioAssay.
Compounds with a hit are over-represented: about 3.8% of the library has one in this group of screens.
Insulin prom inh: TRM-6 insulin promoter activity inhibition. TRM-6 cells (human fetal islet line), insulin promoter-eGFP reporter, imaging; reporter expression induced with tamoxifen. inhibition, % at 2 µM. hit rate 0.9% among 130,000. AID 1273;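 active means inhibition above the mean plus 3 SD, with well images judged a real hit on visual review, cut at about 60% in these data, passing the limit was not always enough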
NPY2 pot ag: potentiators or agonists of human neuropeptide Y receptor Y2; P49146; hit rate 0.45% among 220,000; cells expressing NPY-Y2, potentiator/agonist read-out; AID 1359; activation, % at 3.6 µM; in the data active means activation above about 27%;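 further: cells stimulated with NPY near EC25 plus isoproterenol at EC100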
Target sequence (P49146 whole entry, looked up): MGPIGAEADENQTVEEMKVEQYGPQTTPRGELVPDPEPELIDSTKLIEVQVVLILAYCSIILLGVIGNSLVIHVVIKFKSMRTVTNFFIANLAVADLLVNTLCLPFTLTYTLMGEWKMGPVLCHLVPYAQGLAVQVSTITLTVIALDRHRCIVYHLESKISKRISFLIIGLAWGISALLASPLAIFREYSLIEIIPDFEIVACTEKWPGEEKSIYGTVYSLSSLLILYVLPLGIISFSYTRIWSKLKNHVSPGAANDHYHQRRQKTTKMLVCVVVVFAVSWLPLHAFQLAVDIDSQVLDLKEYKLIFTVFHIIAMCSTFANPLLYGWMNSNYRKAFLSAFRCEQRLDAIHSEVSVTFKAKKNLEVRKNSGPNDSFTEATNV
NPY-Y1 antag: antagonists of human neuropeptide Y receptor Y1 | HEK293-CNG Y1 cells, membrane potential fluorescence; NPY at EC95, then isoproterenol | inhibition, % at 3.6 µM | hit rate 1% among 200,000;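 active means inhibition above the campaign mean inhibition of all tested compounds plus 3 SD, cut at about 20% in these data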
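Material: HEK293 cells with Y1 receptor plus CNG channel; times: compound incubation 1 h at room temperature, readout 45 min post-stimulation; signal: fluorescence, membrane potential probe; read-out basis: fluorescence ratio normalized to % inhibition between controls; benchmarks: full-block control isoproterenol-only wells, zero-block control NPY plus isoproterenol wells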
NPY-Y2 antag: blocks the human neuropeptide Y Y2 receptor | P49146 | NPY-Y2 expressing cells, antagonist mode | inhibition, % at 2.7 µM | hit rate 0.99% among 140,000 | AID 793; in the data active means inhibition above about 17%
NPY1 pot ag: human NPY-Y1 potentiation or agonism, primary screen. activation, % at 3.6 µM. P25929. NPY-Y1 expressing cells, potentiator/agonist activation. hit rate 0.37% among 220,000; in the data active means activation above about 33%, passing the limit was not always enough;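 further: cells stimulated with NPY at EC10 then isoproterenol at EC100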
RAM inhibit: inhibitors of the yeast RAM network; S. cerevisiae dse1pr::URA3 reporter, 5-FOA growth OD615, 2 d; analog-sensitive cbk1-as2 kinase mutant strain; inhibition, % at 50 µM; hit rate 1.8% among 190,000;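 active means inhibition above a set limit, 3 SD over mean compound inhibition, cut at about 8.4% in these data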;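 further: inhibition rescues growth on 5-FOA so higher OD means more RAM inhibition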
Hits are given with their value.

C=CCNC(=O)COC(=O)c1ccc(C)c(NC(=O)c2ccco2)c1 was read as Insulin prom inh 73, NPY2 pot ag inactive, NPY-Y1 antag inactive, NPY1 pot ag inactive and RAM inhibit inactive.
Screening Cc1ccc(NC(=O)Cc2nnc(N)s2)cc1 returned NPY2 pot ag inactive and NPY1 pot ag inactive.
Screening Cn1c(=O)c2c(ncn2CC(=O)N2CCN(C(=O)c3ccco3)CC2)n(C)c1=O returned NPY2 pot ag inactive, NPY-Y1 antag inactive, NPY1 pot ag inactive and RAM inhibit inactive.
Screening S=c1nc(SCc2ccccc2)[nH]c2ccccc12 returned Insulin prom inh inactive, NPY2 pot ag inactive, NPY-Y1 antag inactive, NPY1 pot ag inactive and RAM inhibit inactive.
CN1CCCNc2nc3ccccc3nc21 was read as NPY2 pot ag inactive and NPY1 pot ag inactive.
Screening CCCCOC(=O)Nc1cc(C(=O)OC)ccc1C(=O)OC returned Insulin prom inh 65, NPY2 pot ag inactive, NPY-Y1 antag inactive, NPY-Y2 antag inactive, NPY1 pot ag inactive and RAM inhibit inactive.
Screening O=C1CCC(C(=O)N2CCCC(C(=O)c3ccc4c5c(cccc35)CC4)C2)=NN1 (centres undefined) returned Insulin prom inh inactive, NPY2 pot ag inactive, NPY-Y1 antag inactive, NPY1 pot ag inactive and RAM inhibit inactive.
For Cc1cc(C)c2ccc(Cl)cc2n1 the results were NPY2 pot ag inactive and NPY1 pot ag inactive.
For Cc1nn(-c2ccccc2)c(Cl)c1/C=N/NS(=O)(=O)c1ccc(Br)cc1 the results were Insulin prom inh 69, NPY2 pot ag inactive, NPY-Y1 antag inactive, NPY-Y2 antag inactive, NPY1 pot ag inactive and RAM inhibit inactive.
N=c1n(CCN2CCCCC2)c2ccccc2n1CC(O)COc1ccccc1 (centres undefined) was read as NPY2 pot ag inactive, NPY-Y1 antag 49, NPY-Y2 antag 60, NPY1 pot ag inactive and RAM inhibit inactive.
Screening COc1ccc(-c2oc(/N=C/N3CCOCC3)c(C#N)c2-c2ccc(OC)cc2)cc1 returned NPY2 pot ag inactive, NPY-Y1 antag inactive, NPY-Y2 antag inactive, NPY1 pot ag inactive and RAM inhibit 9.1.
`Cn1c(=O)[nH]c(=O)c2c1nc(NCCCO)n2CCOc1ccccc1` gave NPY2 pot ag inactive, NPY-Y1 antag inactive, NPY1 pot ag inactive and RAM inhibit inactive.
`COc1cc(Cl)c(C)cc1NC(=O)c1cccc(OC)c1OC` gave NPY2 pot ag inactive, NPY-Y1 antag inactive, NPY1 pot ag inactive and RAM inhibit 10.3.
Screening COc1ccccc1OCCC(=O)OCC(=O)NCc1ccc(Cl)cc1 returned NPY2 pot ag inactive, NPY-Y1 antag inactive, NPY1 pot ag inactive and RAM inhibit inactive.
Cc1cccc(/C=N\Nc2cn[nH]c(=O)c2Cl)c1 was read as Insulin prom inh inactive, NPY2 pot ag inactive, NPY-Y1 antag inactive, NPY-Y2 antag inactive, NPY1 pot ag inactive and RAM inhibit 9.8.
For O=C(NCC1OCCCN1S(=O)(=O)c1cc(F)ccc1F)C(=O)NC1CCCCCC1 (centres undefined) the results were NPY2 pot ag inactive, NPY-Y1 antag inactive, NPY1 pot ag inactive and RAM inhibit inactive.
`CCN(CC)CCC(=O)NC(C)(C)Cc1ccc(O)cc1` gave Insulin prom inh inactive, NPY2 pot ag inactive, NPY-Y1 antag inactive, NPY-Y2 antag inactive, NPY1 pot ag 37 and RAM inhibit inactive.
For Cc1noc(C)c1COc1ccc(C(=O)OCc2nnc(-c3ccc(Cl)cc3)o2)cc1 the results were NPY2 pot ag inactive, NPY-Y1 antag inactive, NPY-Y2 antag inactive, NPY1 pot ag inactive and RAM inhibit 10.0.
`Cc1ccccc1COC(=O)c1nn(-c2ccccc2)nc1N` gave Insulin prom inh inactive, NPY2 pot ag inactive, NPY-Y1 antag inactive, NPY1 pot ag inactive and RAM inhibit 9.4.
COc1cccc(NC(=O)Cc2ccccc2)c1 was read as Insulin prom inh 73, NPY2 pot ag inactive, NPY-Y1 antag inactive, NPY-Y2 antag inactive, NPY1 pot ag inactive and RAM inhibit inactive.
`Cn1nnc2c[n+](CC(=O)c3ccc4ccccc4c3)cc(Br)c21` gave NPY2 pot ag 57 and NPY1 pot ag 47.
`COc1cc(NC(=O)c2cccs2)c(C(=O)OCC(=O)NC(C)c2ccccc2)cc1OC` (centres undefined) gave Insulin prom inh 70, NPY2 pot ag inactive, NPY-Y1 antag inactive, NPY-Y2 antag inactive, NPY1 pot ag inactive and RAM inhibit inactive.
For COc1ccc(-n2c(Cc3cccn3C)nnc2SCC(N)=O)cc1 the results were NPY2 pot ag inactive, NPY-Y1 antag inactive, NPY-Y2 antag inactive, NPY1 pot ag inactive and RAM inhibit inactive.
Screening O=C(CSc1nnnn1Cc1ccccc1)c1ccccc1F returned Insulin prom inh 93, NPY2 pot ag inactive, NPY-Y1 antag inactive, NPY1 pot ag inactive and RAM inhibit inactive.
Screening Cc1ccc(OC(C)C(=O)N(Cc2cccs2)C2CCS(=O)(=O)C2)cc1C (centres undefined) returned NPY2 pot ag inactive and NPY1 pot ag inactive.
`CC1CCN(C(=O)CSc2nnc(Cc3cccn3C)n2-c2ccc(F)cc2)CC1` gave Insulin prom inh 71, NPY2 pot ag inactive, NPY-Y1 antag inactive, NPY-Y2 antag inactive, NPY1 pot ag inactive and RAM inhibit inactive.
`CC(CCc1ccccc1)N(C)CC(O)c1cccc([N+](=O)[O-])c1` (centres undefined) gave NPY2 pot ag inactive and NPY1 pot ag inactive.
Screening O=C(CCCOc1ccc(Cl)cc1Cl)N/N=C/c1ccco1 returned Insulin prom inh 79, NPY2 pot ag inactive, NPY-Y1 antag inactive, NPY1 pot ag inactive and RAM inhibit inactive.
`CC(C)Sc1sc(C(=O)O)c(-c2ccc(Cl)cc2)c1C#N` gave NPY2 pot ag inactive and NPY1 pot ag inactive.
For N/C(=N\NC(=O)c1sccc1OCc1ccc(Cl)cc1Cl)c1ccccn1 the results were Insulin prom inh inactive, NPY2 pot ag inactive, NPY-Y1 antag inactive, NPY1 pot ag inactive and RAM inhibit 8.7.
`O=c1nc(Nc2ccc(OCc3ccccc3)cc2)sc2ncccc12` gave NPY2 pot ag inactive, NPY-Y1 antag inactive, NPY1 pot ag inactive and RAM inhibit 9.3.
Screening C=C(C)CNC(=S)Nc1cccc(N)n1 returned NPY2 pot ag inactive, NPY-Y1 antag inactive, NPY1 pot ag inactive and RAM inhibit inactive.
